Results as given in ChEMBL document CHEMBL3352430, “4-Aminopyridyl-based CYP51 inhibitors as anti-Trypanosoma cruzi drug leads with improved pharmacokinetic profile and in vivo potency” (J Med Chem, 2014).

How the values were obtained:
[1] = system: Intestine; experiment: Drug uptake in mouse intestine at 50 mg/kg, po in 20% HP-beta-CD measured at 8 hrs post dose; assay type: ADME, organism-based; parameters: dose 50 mg/kg, route oral; conditions: in vivo
Procedure, shortened: (§1)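 Female Swiss Webster mice, 8 weeks old, given a single 50 mg/kg oral gavage dose in 20% HPβCD or 20% Kolliphor. Tissues taken from three mice at 2 and 8 h post dose. Homogenized by probe sonication in PBS (1:4 w/v), protein precipitated with acetonitrile, and compound measured by LC-MS/MS in μM.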

[2] = system: Liver; experiment: Drug uptake in mouse liver at 50 mg/kg, po in 20% Kolliphor measured at 8 hrs post dose; assay type: ADME, organism-based; parameters: dose 50 mg/kg, route oral; conditions: in vivo; procedure, shortened: as §1
[3] = system: Lung; experiment: Drug uptake in mouse lung at 50 mg/kg, po in 20% Kolliphor measured at 8 hrs post dose; assay type: ADME, organism-based; parameters: dose 50 mg/kg, route oral; conditions: in vivo; procedure, shortened: as §1
[4] = system: Heart; experiment: Drug uptake in mouse heart at 50 mg/kg, po in 20% Kolliphor measured at 8 hrs post dose; assay type: ADME, organism-based; parameters: dose 50 mg/kg, route oral; conditions: in vivo; procedure, shortened: as §1
[5] = Drug uptake in mouse fat at 50 mg/kg, po in 20% Kolliphor measured at 8 hrs post dose; assay type: ADME, organism-based, Adipose tissue; parameters: dose 50 mg/kg, route oral; conditions: in vivo; procedure, shortened: as §1
[6] = Drug uptake in mouse skeletal muscle at 50 mg/kg, po in 20% Kolliphor measured at 8 hrs post dose; assay type: ADME, organism-based, Muscle tissue; parameters: dose 50 mg/kg, route oral; conditions: in vivo; procedure, shortened: as §1
[7] = system: Liver; experiment: Drug uptake in mouse liver at 50 mg/kg, po in 20% HP-beta-CD measured at 8 hrs post dose; assay type: ADME, organism-based; parameters: dose 50 mg/kg, route oral; conditions: in vivo; procedure, shortened: as §1
[8] = system: Lung; experiment: Drug uptake in mouse lung at 50 mg/kg, po in 20% HP-beta-CD measured at 8 hrs post dose; assay type: ADME, organism-based; parameters: dose 50 mg/kg, route oral; conditions: in vivo; procedure, shortened: as §1
[9] = system: Heart; experiment: Drug uptake in mouse heart at 50 mg/kg, po in 20% HP-beta-CD measured at 8 hrs post dose; assay type: ADME, organism-based; parameters: dose 50 mg/kg, route oral; conditions: in vivo; procedure, shortened: as §1
[10] = Drug uptake in mouse fat at 50 mg/kg, po in 20% HP-beta-CD measured at 8 hrs post dose; assay type: ADME, organism-based, Adipose tissue; parameters: dose 50 mg/kg, route oral; conditions: in vivo; procedure, shortened: as §1
[11] = Drug uptake in mouse skeletal muscle at 50 mg/kg, po in 20% HP-beta-CD measured at 8 hrs post dose; assay type: ADME, organism-based, Muscle tissue; parameters: dose 50 mg/kg, route oral; conditions: in vivo; procedure, shortened: as §1
[12] = biological target: Sterol 14-alpha demethylase (Trypanosoma cruzi (strain CL Brener), UniProt Q7Z1V1); experiment: Binding affinity to Trypanosoma cruzi CYP51 by UV-vis titration method; conditions: read-out: Kd(app)
[13] = system: Trypanosoma cruzi; experiment: Antitrypanosomal activity against Trypanosoma cruzi Y luc infected in mouse assessed as inhibition of parasitemia at 25 mg/kg, po bid in 20% Kolliphor administered for 4 consecutive days starting on day 3 of infection measured on day 7 post infection relative to vehicle-treated control; assay type: functional
Procedure, shortened: (§2)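 Female Swiss Webster mice, 8 weeks old, infected ip with 10^5 T. cruzi Y luc trypomastigotes. Only mice with detectable luminescence on day 3 were treated. Compound given by oral gavage bid for four days, as a suspension in 20% HPβCD or a solution in 20% Kolliphor, five mice per group. Vehicle group and benznidazole 50 mg/kg served as controls. On day 7, mice were injected ip with 150 mg/kg d-luciferin and imaged after 5 min under isoflurane. Percent inhibition calculated against untreated mice; two-tailed paired t test.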

[14] = system: Trypanosoma cruzi; experiment: Antitrypanosomal activity against Trypanosoma cruzi Y luc infected in mouse assessed as inhibition of parasitemia at 50 mg/kg, po bid in 20% Kolliphor administered for 4 consecutive days starting on day 3 of infection measured on day 7 post infection relative to vehicle-treated control; assay type: functional; procedure, shortened: as §2
[15] = system: Liver microsome; experiment: Half life in human liver microsomes; assay type: ADME
[16] = system: Liver microsome; experiment: Half life in rat liver microsomes; assay type: ADME
[17] = system: Liver; experiment: Half life in mouse liver microsomes; assay type: ADME
[18] = biological target: T1, Cytochrome P450 1A2 (Homo sapiens, UniProt P05177); experiment: Inhibition of CYP1A2 in human liver microsomes at 1 uM; assay type: ADME
T1 sequence (P05177 whole entry): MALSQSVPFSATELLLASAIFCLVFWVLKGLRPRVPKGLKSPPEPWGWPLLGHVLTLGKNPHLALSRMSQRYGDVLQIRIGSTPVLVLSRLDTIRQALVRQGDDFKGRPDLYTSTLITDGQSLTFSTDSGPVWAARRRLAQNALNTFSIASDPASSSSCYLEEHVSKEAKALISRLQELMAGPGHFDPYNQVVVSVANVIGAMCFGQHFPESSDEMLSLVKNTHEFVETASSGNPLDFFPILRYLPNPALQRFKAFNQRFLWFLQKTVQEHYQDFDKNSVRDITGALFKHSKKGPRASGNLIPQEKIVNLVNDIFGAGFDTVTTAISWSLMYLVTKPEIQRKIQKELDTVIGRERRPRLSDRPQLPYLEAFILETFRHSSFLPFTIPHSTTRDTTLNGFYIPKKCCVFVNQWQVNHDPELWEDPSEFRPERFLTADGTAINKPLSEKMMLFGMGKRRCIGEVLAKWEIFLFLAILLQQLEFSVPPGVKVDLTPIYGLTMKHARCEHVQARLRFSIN

[19] = biological target: Cytochrome P450 2C9 (Homo sapiens, UniProt P11712); experiment: Inhibition of CYP2C9 in human liver microsomes at 1 uM; assay type: ADME
[20] = biological target: Cytochrome P450 2D6 (Homo sapiens, UniProt P10635); experiment: Inhibition of CYP2D6 in human liver microsomes at 1 uM; assay type: ADME
[21] = biological target: Cytochrome P450 3A4 (Homo sapiens, UniProt P08684); experiment: Inhibition of CYP3A4 in human liver microsomes at 1 uM; assay type: ADME
[22] = system: Trypanosoma cruzi; experiment: Antitrypanosomal activity against Trypanosoma cruzi amastigotes infected in mouse C2C12 cells after 72 hrs by DAPI staining method; assay type: functional, organism-based; conditions: C2C12, 72 h
[23] = system: C2C12; experiment: Cytotoxicity against mouse C2C12 cells up to 10 uM; assay type: cell-based
Procedure, shortened: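 Mouse C2C12 myoblasts infected with T. cruzi CA-I/72, then exposed at 24 h postinfection to compound at 10 μM down to 5 pM in 5-fold steps for 72 h at 37 °C. Cells fixed in paraformaldehyde, stained with DAPI and scored by automated imaging. Triplicate wells; uninfected and infected untreated wells as controls.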

[24] = Half life in mouse at 50 mg/kg, po in 20% Kolliphor; assay type: ADME, organism-based; parameters: dose 50 mg/kg, route oral; conditions: in vivo
Procedure, shortened: (§3)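 Female Swiss Webster mice, 8 weeks old, given one oral gavage dose of 50 mg/kg as a 10 mg/mL preparation in the named vehicle (20% HPβCD suspension or 20% Kolliphor). Plasma sampled at about 0.25, 0.5, 1, 2, 4, 6, 8, 12 and 24 h, n = 3 per time point. Protein precipitated with 5 volumes acetonitrile, filtered, then LC-MS/MS. Values are averages of three mice.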

[25] = Half life in mouse at 50 mg/kg, po in 20% HP-beta-CD; assay type: ADME, organism-based; parameters: dose 50 mg/kg, route oral; conditions: in vivo; procedure, shortened: as §3
[26] = Tmax in mouse at 50 mg/kg, po in 20% Kolliphor; assay type: ADME, organism-based; parameters: dose 50 mg/kg, route oral; conditions: in vivo; procedure, shortened: as §3
[27] = Tmax in mouse at 50 mg/kg, po in 20% HP-beta-CD; assay type: ADME, organism-based; parameters: dose 50 mg/kg, route oral; conditions: in vivo; procedure, shortened: as §3
[28] = Cmax in mouse at 50 mg/kg, po in 20% Kolliphor; assay type: ADME, organism-based; parameters: dose 50 mg/kg, route oral; conditions: in vivo; procedure, shortened: as §3
[29] = Cmax in mouse at 50 mg/kg, po in 20% HP-beta-CD; assay type: ADME, organism-based; parameters: dose 50 mg/kg, route oral; conditions: in vivo; procedure, shortened: as §3
[30] = AUClast in mouse at 50 mg/kg, po in 20% Kolliphor; assay type: ADME, organism-based; parameters: time 0 - last, dose 50 mg/kg, route oral; conditions: plasma; procedure, shortened: as §3
[31] = AUClast in mouse at 50 mg/kg, po in 20% HP-beta-CD; assay type: ADME, organism-based, Plasma; parameters: time 0 - last, dose 50 mg/kg, route oral; conditions: plasma; procedure, shortened: as §3
[32] = Clearance in mouse at 50 mg/kg, po in 20% Kolliphor; assay type: ADME, organism-based; parameters: dose 50 mg/kg, route oral; conditions: in vivo; procedure, shortened: as §3
[33] = Clearance in mouse at 50 mg/kg, po in 20% HP-beta-CD; assay type: ADME, organism-based; parameters: dose 50 mg/kg, route oral; conditions: in vivo; procedure, shortened: as §3
[34] = system: Intestine; experiment: Drug uptake in mouse intestine at 50 mg/kg, po in 20% Kolliphor measured at 8 hrs post dose; assay type: ADME, organism-based; parameters: dose 50 mg/kg, route oral; conditions: in vivo; procedure, shortened: as §1

Chain of Sterol 14-alpha demethylase (Q7Z1V1 whole entry): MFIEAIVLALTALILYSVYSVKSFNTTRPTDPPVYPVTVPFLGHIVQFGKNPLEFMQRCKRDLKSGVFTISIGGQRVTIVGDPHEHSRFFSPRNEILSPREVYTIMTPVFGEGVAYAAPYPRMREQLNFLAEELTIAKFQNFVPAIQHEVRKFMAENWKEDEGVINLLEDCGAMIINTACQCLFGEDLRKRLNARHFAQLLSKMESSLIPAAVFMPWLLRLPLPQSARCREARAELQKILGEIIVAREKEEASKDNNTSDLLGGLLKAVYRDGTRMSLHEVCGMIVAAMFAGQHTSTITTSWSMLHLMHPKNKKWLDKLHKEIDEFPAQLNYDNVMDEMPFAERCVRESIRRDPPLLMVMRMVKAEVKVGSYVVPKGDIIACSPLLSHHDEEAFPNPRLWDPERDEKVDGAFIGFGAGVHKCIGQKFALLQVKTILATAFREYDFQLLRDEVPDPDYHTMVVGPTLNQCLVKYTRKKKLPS
Chain of Cytochrome P450 3A4 (P08684 whole entry): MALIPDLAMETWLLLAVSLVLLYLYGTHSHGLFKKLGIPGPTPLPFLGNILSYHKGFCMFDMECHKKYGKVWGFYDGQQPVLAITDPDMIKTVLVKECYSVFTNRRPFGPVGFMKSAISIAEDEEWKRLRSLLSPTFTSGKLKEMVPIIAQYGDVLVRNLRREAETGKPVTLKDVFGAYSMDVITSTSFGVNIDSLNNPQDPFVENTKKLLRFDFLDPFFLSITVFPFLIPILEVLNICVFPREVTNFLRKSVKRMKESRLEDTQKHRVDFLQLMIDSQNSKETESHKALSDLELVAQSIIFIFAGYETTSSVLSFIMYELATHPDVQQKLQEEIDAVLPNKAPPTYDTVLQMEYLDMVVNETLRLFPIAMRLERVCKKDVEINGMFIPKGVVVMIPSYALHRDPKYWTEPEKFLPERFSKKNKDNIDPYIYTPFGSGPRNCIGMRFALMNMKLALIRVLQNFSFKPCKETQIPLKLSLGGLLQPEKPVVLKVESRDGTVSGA
Chain of Cytochrome P450 2D6 (P10635 whole entry): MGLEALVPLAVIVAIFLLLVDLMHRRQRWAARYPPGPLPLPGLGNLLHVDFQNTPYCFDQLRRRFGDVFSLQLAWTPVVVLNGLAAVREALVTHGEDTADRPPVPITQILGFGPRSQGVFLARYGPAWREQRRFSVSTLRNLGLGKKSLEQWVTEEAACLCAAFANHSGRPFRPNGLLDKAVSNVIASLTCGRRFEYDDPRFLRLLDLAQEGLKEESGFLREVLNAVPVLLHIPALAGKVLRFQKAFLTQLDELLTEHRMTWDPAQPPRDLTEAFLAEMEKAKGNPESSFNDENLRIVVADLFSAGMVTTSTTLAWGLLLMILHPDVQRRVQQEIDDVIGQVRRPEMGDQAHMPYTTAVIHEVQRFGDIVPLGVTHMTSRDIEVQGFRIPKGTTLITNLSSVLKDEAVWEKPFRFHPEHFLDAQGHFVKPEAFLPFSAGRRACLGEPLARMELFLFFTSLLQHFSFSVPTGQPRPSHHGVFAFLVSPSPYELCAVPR
Chain of Cytochrome P450 2C9 (P11712 whole entry): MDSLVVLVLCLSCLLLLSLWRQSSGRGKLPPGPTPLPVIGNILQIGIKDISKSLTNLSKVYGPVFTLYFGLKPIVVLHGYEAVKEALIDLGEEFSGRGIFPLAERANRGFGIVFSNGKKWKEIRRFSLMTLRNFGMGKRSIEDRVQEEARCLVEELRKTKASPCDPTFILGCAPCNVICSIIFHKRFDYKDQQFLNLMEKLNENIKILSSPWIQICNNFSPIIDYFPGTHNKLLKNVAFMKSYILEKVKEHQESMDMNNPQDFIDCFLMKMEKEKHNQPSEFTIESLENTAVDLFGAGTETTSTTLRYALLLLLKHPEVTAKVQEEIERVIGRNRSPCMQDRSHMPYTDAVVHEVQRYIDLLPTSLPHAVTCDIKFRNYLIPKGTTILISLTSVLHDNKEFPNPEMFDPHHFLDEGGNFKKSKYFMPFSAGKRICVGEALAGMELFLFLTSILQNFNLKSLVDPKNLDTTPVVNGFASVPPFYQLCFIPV

Drug uptake [1]: Active
Drug uptake [2]: Active
Drug uptake [3]: Active
Drug uptake [4]: Active
Drug uptake [5]: Active
Drug uptake [6]: Active
Drug uptake [7]: Active
Drug uptake [8]: Active
Drug uptake [9]: Active
Drug uptake [10]: Active
Drug uptake [11]: Active
Kd [12]: 0.016 µM
t1/2 [15]: 0.467 h
t1/2 [16]: 0.417 h
t1/2 [17]: 0.9 h
inhibition (INH) [18]: 2%
inhibition (INH) [19]: 93%
inhibition (INH) [20]: 29%
inhibition (INH) [21]: 29%
EC50 [22]: 0.078 µM
half-life [24]: 16.8 h
half-life [25]: 5.17 h
Tmax [26]: 0.75 h
Tmax [27]: 2.67 h
Cmax [28]: 17.8 µM
Cmax [29]: 5.88 µM
AUC(0-t) [30]: 153 µM·h
AUC(0-t) [31]: 30.2 µM·h
CL/F [32]: 9.28 mL/min/kg
CL/F [33]: 44.4 mL/min/kg
Drug uptake [34]: Active
SMILES: O=C(N[C@H](Cc1c[nH]c2ccccc12)C(=O)Nc1ccncc1)c1ccc(-c2ccc(F)c(Cl)c2)cc1F
inhibition in vivo at 25 mg/kg [13]: 56.7%
inhibition in vivo at 50 mg/kg [14]: 85.2%
Activity [23]: Non-toxic
